Assay results from different studies.
Target: Cytoplasmic tyrosine-protein kinase BMX (BMX, Homo sapiens, UniProt P51813)
Residues used in one study (P51813 1-675): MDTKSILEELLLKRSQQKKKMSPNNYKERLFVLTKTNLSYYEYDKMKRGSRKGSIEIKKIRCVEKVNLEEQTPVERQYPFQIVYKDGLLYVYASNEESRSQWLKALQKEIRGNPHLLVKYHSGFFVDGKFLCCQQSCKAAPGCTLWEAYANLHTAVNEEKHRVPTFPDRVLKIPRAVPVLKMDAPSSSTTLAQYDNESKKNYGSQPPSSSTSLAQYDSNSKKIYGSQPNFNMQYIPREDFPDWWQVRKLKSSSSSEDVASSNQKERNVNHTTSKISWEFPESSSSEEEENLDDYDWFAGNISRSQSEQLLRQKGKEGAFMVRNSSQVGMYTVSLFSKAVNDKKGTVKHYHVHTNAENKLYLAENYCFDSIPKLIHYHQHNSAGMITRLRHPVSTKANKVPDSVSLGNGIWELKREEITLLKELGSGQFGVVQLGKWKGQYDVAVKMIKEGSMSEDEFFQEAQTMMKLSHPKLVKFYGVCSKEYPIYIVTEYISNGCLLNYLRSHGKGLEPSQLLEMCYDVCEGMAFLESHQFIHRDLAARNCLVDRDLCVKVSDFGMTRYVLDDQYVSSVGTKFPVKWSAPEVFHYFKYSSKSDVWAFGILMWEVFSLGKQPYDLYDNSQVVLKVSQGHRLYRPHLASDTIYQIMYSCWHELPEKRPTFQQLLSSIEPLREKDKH

| SMILES | assay | setting | remaining binding |
| --- | --- | --- | --- |
| O=C(NCC1CCOCC1)c1n[nH]cc1NC(=O)c1c(F)cccc1F | binding, competition with immobilised ligand | 1 µM | 100% |
| c1cnn2ncc(-c3ccnc(N4CCC45COC5)n3)c2c1 | binding | 1 µM | 90% |
| CCCOc1ccc([C@H]2[C@H](C(=O)O)[C@@H](c3ccc4c(c3)OCO4)CN2CC(=O)Nc2c(CC)cccc2CC)cc1 | cell-free assay, competition with immobilised ligand | 1 µM | 100% |
| CN(CCCC(F)(F)F)c1nccc(-c2cnn3ncccc23)n1 | binding | 1 µM | 83% |
| O=C(NCCCN1CCOCC1)c1ccc(Nc2ncc(Cl)c(-c3ccc(Cl)s3)n2)cc1 | binding, competition with immobilised ligand | 1 µM | 89% |
| O=C(O)[C@H]1[C@H](Cn2nnc3ccccc3c2=O)CC[C@@H]1C(=O)c1ccc(OCCC2CCOCC2)cc1 | cell-free assay, competition with immobilised ligand | 1 µM | 92% |
| COc1cnc(Nc2cccc(S(N)(=O)=O)c2)nc1N1CCN(c2ccccc2)CC1 | binding, competition with immobilised ligand | 1 µM | 93% |
| O=C(NCCCN1CCOCC1)c1ccc(Nc2nccc(-c3cc4ccccc4s3)n2)cc1 | binding, competition with immobilised ligand | 1 µM | 100% |
| CO[C@@H](C)c1c(Nc2ccc([C@H](N(C)C(=O)C3CCS(=O)(=O)CC3)C(F)(F)F)cc2)cnc2cc(Cl)nn12 | cell-free assay, competition with immobilised ligand | 1 µM | 99% |
| C[C@@H]1CCN(c2nccc(-c3cnn4ncccc34)n2)C1 | binding | 1 µM | 100% |
| FC(F)(F)Oc1cccc(-c2cnc3ccc(-c4ccncc4)nn23)c1 | cell-free assay, competition with immobilised ligand | 5 µM | 86% |
| CCOCCn1cc(C(=O)Nc2ccc(-n3nc(-c4cccnc4)cc3C(F)(F)F)cn2)ccc1=O | cell-free assay, competition with immobilised ligand | 1 µM | 84% |
| CNC(=O)[C@@H]1CC[C@@H](n2c(-c3ccc4cnccc4c3)nc3ccc(C(=O)NCc4cccc(C(N)=O)c4)cc32)C1 | binding, competition with immobilised ligand | 1 µM | 100% |
| C[C@@H](c1cccc(C#N)c1)n1cc(Cl)cc(C(N)=O)c1=N | cell-free assay, competition with immobilised ligand | 1 µM | 95% |
| CN(C)c1nccc(-c2cnn3ncccc23)n1 | binding | 1 µM | 87% |
| Nc1ncc2c(n1)-c1c([nH]c3ccc(C#CC4CC4)cc13)CCCC2 | binding, competition with immobilised ligand | 1 µM | 86% |
| Cc1cnc(Nc2ccc(C(=O)N3CCC(N4CCCC4)CC3)cc2)nc1-c1cc2ccccc2s1 | binding, competition with immobilised ligand | 1 µM | 75% |
| COc1ccnn2ncc(-c3ccnc(N(C)C)n3)c12 | binding | 1 µM | 100% |
| CN1CCN(c2cnc3c(C4CCN(C(=O)c5ccc(OC(F)(F)F)cc5N)CC4)ncnc3c2)CC1 | cell-free assay, competition with immobilised ligand | 1 µM | 100% |
| N[C@@H]1CCN(c2nccc(-c3cnn4ncccc34)n2)C1 | binding | 1 µM | 97% |
| C[C@@H](c1ccc(-n2cnc3c(N)ncnc32)cc1)N1CCc2nn(C)c(Cc3ccccc3)c2C1=O | binding, competition with immobilised ligand | 0.1 µM | 52% |
